Type in all cases: functional
Assay [1] deals with SW1573. The experiment in a line: Antiproliferative activity against human SW1573 cells after 48 hrs by sulforhodamine B assay. The settings on record: SW1573, 48 h; for CC50: read-out: LC50 (the source's name). In a few lines: (§1)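 Dose-response curves built per compound up to 100 μM maximum; percentage of growth (PG) computed, with GI₅₀, TGI and LC₅₀ taken as concentrations giving PG +50, 0 and −50. TGI and LC₅₀ reported only when below 100 μM. Values in μM, means of two to four experiments with standard deviation.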
For orientation: In SRB staining, fixed cells bind dye roughly in proportion to their protein.

Assay [2] relates to WiDr. The experiment in a line: Antiproliferative activity against human WiDr cells after 48 hrs by sulforhodamine B assay. In a few lines: as §1
The test system of assay [3] is A2780. The experiment in a line: Antiproliferative activity against human A2780 cells after 48 hrs by sulforhodamine B assay. Particulars: A2780, 48 h. In a few lines:
as §1

SMILES strings stand for the structures.

By GI50 is commonly meant the concentration giving 50% growth inhibition. On to `CC(C)(C)[Si](C)(C)O[C@@H]1CCCO[C@@H]1COCCCO`, for which the GI50 in assay [1], in assay [2] and in assay [3] was more than 100 µM each time.
Consider `c1ccc([C@H]2OC[C@H]3OCCC[C@H]3O2)cc1`, for which the concentration for 50% growth inhibition (GI50) in assay [1], in assay [2] and in assay [3] was more than 100 µM throughout.
`c1cc([C@H]2OC[C@H]3OCCC[C@H]3O2)nc([C@H]2OC[C@H]3OCCC[C@H]3O2)c1`: the 50% growth inhibitory concentration (GI50) in assay [1], in assay [2] and in assay [3] was more than 100 µM each time.
Turning to `C=C[C@H]1CCC[C@@H]([C@H]2COC(C)(C)O2)O1`, the GI50 in assay [2] was more than 100 µM.
For the compound `CC(C)(C)[Si](C)(C)O[C@@H]1CCCO[C@@H]1CO/C=C/C(=O)OCc1ccccc1`, the figures for the GI50 in assay [1], in assay [2] and in assay [3] were 26 µM, 37 µM and 26 µM, respectively.
Broadly, the TGI is the concentration at which net growth stops. Higher therefore signals less potent growth arrest. As to `CC(C)(C)[Si](C)(C)O[C@@H]1CCCO[C@@H]1COCC(=O)OCc1ccccc1`, the GI50 in assay [1] was determined as 29 µM; in assay [2], 37 µM; in assay [3], 28 µM. For the same compound, the TGI in assay [1] came out at 85 µM; in assay [2], 88 µM; in assay [3], 81 µM. In assay [3], the LC50 (concentration giving 50% net cell kill) was determined as 94 µM.
In the case of `O=C(COC[C@H]1OCCC[C@H]1O)OCc1ccccc1`, the GI50 in assay [1], in assay [2] and in assay [3] was more than 100 µM in each case.
Turning to `O=C1COC[C@H]2OCCC[C@H]2O1`, the GI50 in assay [1], in assay [2] and in assay [3] was more than 100 µM in each case.
Take `COC(=O)CCOC[C@H]1OCCC[C@H]1O[Si](C)(C)C(C)(C)C`: the GI50 in assay [1], in assay [2] and in assay [3] was more than 100 µM throughout.
Take `c1cc([C@H]2OC[C@H]3OCCC[C@H]3O2)ccc1[C@H]1OC[C@H]2OCCC[C@H]2O1`: the GI50 in assay [1], in assay [2] and in assay [3] was more than 100 µM in each case.
As to `CC(C)(C)[Si](C)(C)O[C@@H]1CCCO[C@@H]1CO/C=C/CO`, the GI50 in assay [1], in assay [2] and in assay [3] was more than 100 µM each time.
Consider `CC(C)(C)[Si](C)(C)O[C@@H]1CCCO[C@@H]1CO` (relative stereo), for which the GI50 in assay [1], in assay [2] and in assay [3] was more than 100 µM throughout.
With `COC(=O)/C=C/OC[C@H]1OCCC[C@H]1O[Si](C)(C)C(C)(C)C` (relative stereo), the values for the GI50 in assay [1], in assay [2] and in assay [3] were 50 µM, 36 µM and 30 µM, respectively. The compound further displayed a concentration for total growth inhibition (TGI) in assay [3] of 82 µM.
For the compound `CC(C)(C)[Si](C)(C)O[C@H]1CCCO[C@@H]1CO` (relative stereo), the GI50 in assay [1], in assay [2] and in assay [3] was more than 100 µM each time.
In the case of `O=C(COC[C@H]1OCCC[C@@H]1O)OCc1ccccc1` (relative stereo), the GI50 in assay [1], in assay [2] and in assay [3] was more than 100 µM each time.
For the compound `O=C1COC[C@H]2OCCC[C@@H]2O1` (relative stereo), the GI50 in assay [1], in assay [2] and in assay [3] was more than 100 µM each time.
With `C=CCOC[C@H]1OCCC[C@H]1O[Si](C)(C)C(C)(C)C` (relative stereo), in assay [1], the GI50 was found to be 18 µM, total growth inhibition (TGI) required 39 µM and the CC50 is 85 µM. This compound also returned a GI50 in assay [2] of 88 µM. In addition, in assay [3], halving of growth (GI50) required 15 µM, the LC50 (concentration giving 50% net cell kill) came out at 68 µM and the TGI is 32 µM.
As for `CC(C)(C)[Si](C)(C)O[C@@H]1CCCO[C@@H]1COCC(=O)O` (relative stereo), the GI50 in assay [1], in assay [2] and in assay [3] was more than 100 µM throughout.
With `CC(C)(C)[Si](C)(C)O[C@H]1CCCO[C@@H]1COCC(=O)OCc1ccccc1` (relative stereo), in assay [1], it took 17 µM to inhibit growth by half (GI50), the TGI is 37 µM and the CC50 was found to be 79 µM. In addition, in assay [2], the GI50 is 28 µM and the TGI is 91 µM. In assay [3], this compound registered a GI50 of 17 µM, an LC50 (concentration giving 50% net cell kill) of 74 µM and a TGI of 36 µM.

The values are drawn from ChEMBL document CHEMBL1138421, “Synthesis and antiproliferative activity of (2R,3R)-disubstituted tetrahydropyrans. Part 2: Effect of side chain homologation” (2007).
